ChEMBL document CHEMBL1124728, “Small peptide inhibitors of smooth muscle myosin light chain kinase” (J Med Chem, 1990)
pIC50: −log10 of the molar value. Non-standard residues stand in square brackets, D forms with d. Residues, ends and D or L forms follow the SMILES beside them. ξ: configuration not given here. *: point of attachment. Tyr(3,5-I2) = N[C@@H](Cc1cc(I)c(O)c(I)c1)C(=O)O; Bip = N[C@@H](Cc1ccc(-c2ccccc2)cc1)C(=O)O; Tyr(3-I) = N[C@@H](Cc1ccc(O)c(I)c1)C(=O)O; Dip = N[C@H](C(=O)O)C(c1ccccc1)c1ccccc1; 1Nal = N[C@@H](Cc1cccc2ccccc12)C(=O)O; 2Nal = N[C@@H](Cc1ccc2ccccc2c1)C(=O)O; Cha = N[C@@H](CC1CCCCC1)C(=O)O; OCH2CH2Ph = c1ccc(CCO*)cc1; ξαMeS = CC(N)(CO)C(=O)O; X3 = c1ccc(CCCCO*)cc1; NHBn = c1ccc(CN*)cc1; OBn = c1ccc(CO*)cc1; X2 = CCCCO*

Molecular target: T1, Myosin light chain kinase, smooth muscle (Gallus gallus, UniProt P11799)
T1 sequence (P11799 whole entry): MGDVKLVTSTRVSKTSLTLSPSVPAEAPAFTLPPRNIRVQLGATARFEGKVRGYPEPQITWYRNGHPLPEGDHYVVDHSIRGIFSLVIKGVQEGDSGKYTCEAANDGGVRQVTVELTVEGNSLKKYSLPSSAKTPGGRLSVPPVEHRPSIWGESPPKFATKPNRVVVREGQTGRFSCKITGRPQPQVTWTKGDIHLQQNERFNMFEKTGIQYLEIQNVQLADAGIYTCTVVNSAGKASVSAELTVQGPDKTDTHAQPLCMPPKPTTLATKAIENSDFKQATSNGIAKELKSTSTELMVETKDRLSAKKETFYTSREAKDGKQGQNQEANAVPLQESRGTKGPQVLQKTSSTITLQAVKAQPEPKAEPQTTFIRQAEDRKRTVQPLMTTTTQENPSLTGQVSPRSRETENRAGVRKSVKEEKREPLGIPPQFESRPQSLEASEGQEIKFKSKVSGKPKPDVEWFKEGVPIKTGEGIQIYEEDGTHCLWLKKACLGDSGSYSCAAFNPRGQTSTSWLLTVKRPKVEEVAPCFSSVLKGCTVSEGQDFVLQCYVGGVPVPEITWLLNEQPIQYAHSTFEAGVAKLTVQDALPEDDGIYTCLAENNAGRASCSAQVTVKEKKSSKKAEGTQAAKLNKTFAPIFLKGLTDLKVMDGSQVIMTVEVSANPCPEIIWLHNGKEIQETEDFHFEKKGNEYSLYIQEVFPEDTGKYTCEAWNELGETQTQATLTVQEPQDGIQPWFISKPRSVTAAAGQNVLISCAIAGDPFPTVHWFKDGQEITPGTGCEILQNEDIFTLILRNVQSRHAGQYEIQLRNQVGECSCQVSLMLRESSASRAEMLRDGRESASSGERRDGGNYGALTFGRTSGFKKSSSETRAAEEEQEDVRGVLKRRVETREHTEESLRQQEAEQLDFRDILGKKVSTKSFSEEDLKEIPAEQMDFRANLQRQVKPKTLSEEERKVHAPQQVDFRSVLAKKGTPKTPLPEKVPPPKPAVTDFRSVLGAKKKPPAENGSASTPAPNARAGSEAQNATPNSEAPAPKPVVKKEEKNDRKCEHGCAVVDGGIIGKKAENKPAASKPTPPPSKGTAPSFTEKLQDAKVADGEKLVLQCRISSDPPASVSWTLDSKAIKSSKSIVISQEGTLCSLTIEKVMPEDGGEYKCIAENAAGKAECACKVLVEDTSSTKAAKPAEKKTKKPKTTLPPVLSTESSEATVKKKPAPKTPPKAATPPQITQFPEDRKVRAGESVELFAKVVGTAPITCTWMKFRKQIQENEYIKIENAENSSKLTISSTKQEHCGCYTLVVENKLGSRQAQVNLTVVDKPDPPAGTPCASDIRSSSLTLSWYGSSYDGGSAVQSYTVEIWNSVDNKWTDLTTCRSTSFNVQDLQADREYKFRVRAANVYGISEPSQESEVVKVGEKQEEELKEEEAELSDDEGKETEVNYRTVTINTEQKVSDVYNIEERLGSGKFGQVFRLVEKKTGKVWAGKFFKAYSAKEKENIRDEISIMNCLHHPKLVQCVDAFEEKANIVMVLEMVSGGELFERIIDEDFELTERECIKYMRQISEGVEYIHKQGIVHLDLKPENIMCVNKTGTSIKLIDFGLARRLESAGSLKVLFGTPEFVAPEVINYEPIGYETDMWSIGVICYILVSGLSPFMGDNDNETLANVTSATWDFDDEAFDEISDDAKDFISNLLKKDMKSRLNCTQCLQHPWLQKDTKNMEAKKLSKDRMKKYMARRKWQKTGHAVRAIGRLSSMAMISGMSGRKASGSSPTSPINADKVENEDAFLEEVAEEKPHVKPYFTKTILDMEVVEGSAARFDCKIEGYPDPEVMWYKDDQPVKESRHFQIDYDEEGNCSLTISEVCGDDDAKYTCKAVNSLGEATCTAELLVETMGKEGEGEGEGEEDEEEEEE
Experiment: Inhibition of native form of chicken MLCK (myosin light chain kinase)
Method in brief: (§1)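 Native calmodulin-dependent gizzard MLCK, over 95% homogeneous, with 200 nM calmodulin, 1 mM EGTA and about 200 μM excess free Ca2+. Started with ATP and stopped with HCl; phosphocellulose filter counting. Graphical IC50 from duplicates at four concentrations, or % inhibition at a single concentration.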

Structure (SMILES)	pIC50
CC(C)[C@H](NC(=O)[C@H](CC(N)=O)NC(=O)[C@H](CO)NC(=O)[C@@H](NC(=O)[C@H](C)NC(=O)[C@@H](N)CCCNC(=N)N)[C@@H](C)O)C(=O)N[C@@H](Cc1ccccc1)C(=O)N[C@@H](C)C(=O)OCc1ccccc1 (H-RATSNVFA-OBn)	4.42
CC(C)[C@H](NC(=O)CNC(=O)[C@@H](N)CO)C(=O)N[C@@H](Cc1ccccc1)C(=O)N[C@@H](C)C(=O)OCc1ccccc1 (H-SGVFA-OBn)	3.35
C[C@H](NC(=O)[C@H](Cc1ccccc1)NC(=O)[C@H](Cc1ccccc1)NC(=O)[C@H](CC(N)=O)NC(=O)[C@@H](N)CO)C(=O)OCc1ccccc1 (H-SNFFA-OBn)	4.30
CSCC[C@H](NC(=O)[C@H](CC(N)=O)NC(=O)[C@@H](N)CO)C(=O)N[C@@H](Cc1ccccc1)C(=O)N[C@@H](C)C(=O)OCc1ccccc1 (H-SNMFA-OBn)	4.52
CC(C)[C@H](NC(=O)[C@H](CC(N)=O)NC(=O)[C@@H](N)CO)C(=O)N[C@@H](Cc1ccccc1)C(=O)OCc1ccccc1 (H-SNVF-OBn)	3.80
CC(C)[C@H](NC(=O)[C@H](CC(N)=O)NC(=O)[C@@H](N)CO)C(=O)N[C@@H](Cc1c[nH]c2ccccc12)C(=O)N[C@@H](C)C(=O)OCc1ccccc1 (H-SNVWA-OBn)	5.22
CC(C)[C@H](NC(=O)[C@H](CC(N)=O)NC(=O)[C@@H](N)CO)C(=O)N[C@@H](Cc1ccc(O)cc1)C(=O)N[C@@H](C)C(=O)OCc1ccccc1 (H-SNVYA-OBn)	4.35
CC(C)[C@H](NC(=O)[C@H](CC(N)=O)NC(=O)[C@@H](N)CO)C(=O)N[C@@H](Cc1cccc2ccccc12)C(=O)N[C@@H](C)C(=O)OCc1ccccc1 (H-SNV[1Nal]A-OBn)	5.70
CC(C)[C@H](NC(=O)[C@H](CC(N)=O)NC(=O)[C@@H](N)CO)C(=O)N[C@@H](Cc1ccc2ccccc2c1)C(=O)N[C@@H](C)C(=O)OCc1ccccc1 (H-SNV[2Nal]A-OBn)	4.92
CC(C)[C@H](NC(=O)[C@H](CC(N)=O)NC(=O)[C@@H](N)CO)C(=O)N[C@@H](Cc1ccc(-c2ccccc2)cc1)C(=O)N[C@@H](C)C(=O)OCc1ccccc1 (H-SNV[Bip]A-OBn)	6.00
CC(C)[C@H](NC(=O)[C@H](CC(N)=O)NC(=O)[C@@H](N)CO)C(=O)N[C@@H](CC1CCCCC1)C(=O)N[C@@H](C)C(=O)OCc1ccccc1 (H-SNV[Cha]A-OBn)	4.92
CC(C)[C@H](NC(=O)[C@H](CC(N)=O)NC(=O)[C@@H](N)CO)C(=O)N[C@H](C(=O)N[C@@H](C)C(=O)OCc1ccccc1)C(c1ccccc1)c1ccccc1 (H-SNV[Dip]A-OBn)	5.22
CC(C)[C@H](NC(=O)[C@H](CC(N)=O)NC(=O)[C@@H](N)CO)C(=O)N[C@@H](Cc1cc(I)c(O)c(I)c1)C(=O)N[C@@H](C)C(=O)OCc1ccccc1 (H-SNV[Tyr(3,5-I2)]A-OBn)	5.15
CC(C)[C@H](NC(=O)[C@H](CC(N)=O)NC(=O)[C@@H](N)CO)C(=O)N[C@@H](Cc1ccc(O)c(I)c1)C(=O)N[C@@H](C)C(=O)OCc1ccccc1 (H-SNV[Tyr(3-I)]A-OBn)	6.00

The next lines start with the values.

pIC50	Structure (SMILES)
5.30	CC(C)[C@H](NC(=O)[C@H](CC(N)=O)NC(=O)[C@H](N)CO)C(=O)N[C@@H](Cc1ccccc1)C(=O)N[C@@H](C)C(=O)OCc1ccccc1
4.25	CC(C)[C@H](NC(=O)[C@H](CC(N)=O)NC(=O)[C@@H]1C[C@H](O)CN1)C(=O)N[C@@H](Cc1ccccc1)C(=O)N[C@@H](C)C(=O)OCc1ccccc1
4.92	CC(C)[C@@H](NC(=O)[C@@H](CC(N)=O)NC(=O)[C@H](N)CO)C(=O)N[C@H](Cc1ccccc1)C(=O)N[C@H](C)C(=O)OCc1ccccc1
4.51	CC(C)[C@H](NC(=O)[C@H](CC(N)=O)NC(=O)[C@H](CO)NC(=O)[C@@H](NC(=O)[C@H](C)N)[C@@H](C)O)C(=O)N[C@@H](Cc1ccccc1)C(=O)N[C@@H](C)C(=O)OCc1ccccc1 (H-ATSNVFA-OBn)
5.10	CC(C)[C@H](NC(=O)[C@H](CC(N)=O)NC(=O)[C@@H](N)CS)C(=O)N[C@@H](Cc1ccccc1)C(=O)N[C@@H](C)C(=O)OCc1ccccc1 (H-CNVFA-OBn)
4.12	CSCC[C@H](N)C(=O)N[C@@H](CC(N)=O)C(=O)N[C@H](C(=O)N[C@@H](Cc1ccccc1)C(=O)N[C@@H](C)C(=O)OCc1ccccc1)C(C)C (H-MNVFA-OBn)
3.70	CC(C)[C@H](NC(=O)[C@H](CC(N)=O)NC(=O)[C@@H]1CCCN1)C(=O)N[C@@H](Cc1ccccc1)C(=O)N[C@@H](C)C(=O)OCc1ccccc1 (H-PNVFA-OBn)
5.52	CC(C)C[C@H](NC(=O)[C@H](CC(N)=O)NC(=O)[C@@H](N)CO)C(=O)N[C@@H](Cc1ccccc1)C(=O)N[C@@H](C)C(=O)OCc1ccccc1 (H-SNLFA-OBn)
4.82	CC(C)[C@H](NC(=O)[C@H](CC(N)=O)NC(=O)[C@@H](N)CO)C(=O)N[C@@H](Cc1ccccc1)C(=O)N[C@@H](C)C(=O)NCc1ccccc1 (H-SNVFA-NHBn)
4.82	CC(C)[C@H](NC(=O)[C@H](CC(N)=O)NC(=O)[C@@H](N)CO)C(=O)N[C@@H](Cc1ccccc1)C(=O)N[C@@H](C)C(=O)OCCc1ccccc1 (H-SNVFA-OCH2CH2Ph)
4.72	CC(C)[C@H](NC(=O)[C@H](CC(N)=O)NC(=O)[C@@H](N)CO)C(=O)N[C@@H](Cc1ccccc1)C(=O)N[C@@H](C)C(=O)OCCCCc1ccccc1 (H-SNVFA-X3)
4.37	CC(C)[C@H](NC(=O)[C@H](CC(N)=O)NC(=O)[C@@H](N)CO)C(=O)N[C@@H](Cc1ccccc1)C(=O)N[C@@H](CO)C(=O)OCc1ccccc1 (H-SNVFS-OBn)
4.74	CC(C)[C@H](NC(=O)[C@H](CC(N)=O)NC(=O)[C@@H](N)[C@@H](C)O)C(=O)N[C@@H](Cc1ccccc1)C(=O)N[C@@H](C)C(=O)OCc1ccccc1 (H-TNVFA-OBn)
4.82	CC(C)[C@H](NC(=O)[C@H](CC(N)=O)NC(=O)[C@H](CO)NC(=O)[C@@H](N)[C@@H](C)O)C(=O)N[C@@H](Cc1ccccc1)C(=O)N[C@@H](C)C(=O)OCc1ccccc1 (H-TSNVFA-OBn)
3.46	CC(C)[C@H](NC(=O)[C@H](CC(N)=O)NC(=O)C(C)(N)CO)C(=O)N[C@@H](Cc1ccccc1)C(=O)N[C@@H](C)C(=O)OCc1ccccc1 (some centres undefined) (H-[ξαMeS]NVFA-OBn)

Molecular target: T1, Myosin light chain kinase, smooth muscle
Experiment: Inhibition of calmodulin-independent form of myosin light chain kinase isolated from chicken gizzard.
Method in brief: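 Chicken gizzard MLCK made calmodulin-independent by limited trypsin digestion. It was started with ATP and stopped with HCl. Phosphate in substrate was counted on phosphocellulose filters. IC50 was read graphically from duplicates at four concentrations and reported as the mean, or as % inhibition at one concentration.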

Structure (SMILES)	pIC50
CC(C)[C@H](NC(=O)[C@H](CC(N)=O)NC(=O)[C@@H](N)CO)C(=O)N[C@H](/C=C/C=C/c1ccccc1)Cc1ccccc1	5.41
CC(C)[C@H](NC(=O)[C@H](CC(N)=O)NC(=O)[C@@H](N)CO)C(=O)N[C@H](/C=C\[C@@H](C)COCc1ccccc1)Cc1ccccc1	4.77
CC(C)[C@@H](CN[C@@H](Cc1ccccc1)C(=O)N[C@@H](C)C(=O)OCc1ccccc1)NC(=O)[C@H](CC(N)=O)NC(=O)[C@@H](N)CO	3.58
CC(C)[C@H](NC(=O)[C@H](CC(N)=O)NC(=O)[C@@H](N)CO)C(=O)N[C@H](CCCCc1ccccc1)Cc1ccccc1	4.92
CC(C)[C@@H](/C=C/[C@@H](Cc1ccccc1)C(=O)N[C@@H](C)C(=O)OCc1ccccc1)NC(=O)[C@H](CC(N)=O)NC(=O)[C@@H](N)CO	4.44
CC(C)[C@H](/C=C/[C@H](CC(N)=O)NC(=O)[C@@H](N)CO)C(=O)N[C@@H](Cc1ccccc1)C(=O)N[C@@H](C)C(=O)NCc1ccccc1	3.56
CC(C)[C@H](NC(=O)[C@H](CC(N)=O)NC(=O)[C@@H](N)CO)C(=O)N[C@H](/C=C/[C@@H](C)COCc1ccccc1)Cc1ccccc1	4.64
CC(C)[C@H](NC(=O)[C@H](CC(N)=O)NC(=O)[C@@H](N)CO)C(=O)N[C@H](/C=C/C(CCCc1ccccc1)CCCc1ccccc1)Cc1ccccc1	6.22
CCCCOC(=O)[C@H](C)NC(=O)[C@H](Cc1ccccc1)NC(=O)[C@@H](NC(=O)[C@H](CC(N)=O)NC(=O)[C@@H](N)CO)C(C)C (H-SNVFA-X2)	3.73
CC(C)[C@H](NC(=O)[C@H](CC(N)=O)NC(=O)[C@@H](N)CO)C(=O)N[C@@H](Cc1cccc2ccccc12)C(=O)N[C@@H](C)C(=O)OCc1ccccc1 (H-SNV[1Nal]A-OBn)	5.70
CC(C)[C@H](NC(=O)[C@H](CC(N)=O)NC(=O)[C@@H](N)CO)C(=O)N[C@@H](Cc1ccc(-c2ccccc2)cc1)C(=O)N[C@@H](C)C(=O)OCc1ccccc1 (H-SNV[Bip]A-OBn)	5.30

The next lines start with the values.

pIC50	Structure (SMILES)
4.19	CC(C)[C@H](NC(=O)[C@H](CC(N)=O)NC(=O)[C@@H](N)CO)C(=O)N[C@@H](Cc1ccccc1)C(=O)N[C@H](C)C(=O)OCc1ccccc1
4.12	CC(C)[C@H](NC(=O)[C@H](CC(N)=O)NC(=O)[C@@H](N)CO)C(=O)N[C@H](Cc1ccccc1)C(=O)N[C@@H](C)C(=O)OCc1ccccc1
4.92	CC(C)[C@H](NC(=O)[C@H](CC(N)=O)NC(=O)[C@H](N)CO)C(=O)N[C@@H](Cc1ccccc1)C(=O)N[C@@H](C)C(=O)OCc1ccccc1
3.73	CC(C)[C@@H](NC(=O)[C@@H](CC(N)=O)NC(=O)[C@@H](N)CO)C(=O)N[C@@H](Cc1ccccc1)C(=O)N[C@@H](C)C(=O)OCc1ccccc1
4.74	CC(C)[C@H](NC(=O)[C@H](C)NC(=O)[C@@H](N)CO)C(=O)N[C@@H](Cc1ccccc1)C(=O)N[C@@H](C)C(=O)OCc1ccccc1 (H-SAVFA-OBn)
3.72	C[C@H](NC(=O)[C@H](Cc1ccccc1)NC(=O)[C@@H](NC(=O)[C@H](CC(N)=O)NC(=O)[C@@H](N)CO)[C@@H](C)O)C(=O)OCc1ccccc1 (H-SNTFA-OBn)
4.80	CC(C)[C@H](NC(=O)[C@H](CC(N)=O)NC(=O)[C@@H](N)CO)C(=O)N[C@@H](Cc1ccccc1)C(=O)N[C@@H](C)C(=O)NCc1ccccc1 (H-SNVFA-NHBn)
4.30	CC(C)[C@H](NC(=O)[C@H](CC(N)=O)NC(=O)[C@@H](N)CO)C(=O)N[C@@H](Cc1ccccc1)C(=O)N[C@@H](C)C(=O)OCCc1ccccc1 (H-SNVFA-OCH2CH2Ph)
4.62	CC(C)[C@H](NC(=O)[C@@H](NC(=O)[C@@H](N)CO)C(C)C)C(=O)N[C@@H](Cc1ccccc1)C(=O)N[C@@H](C)C(=O)OCc1ccccc1 (H-SVVFA-OBn)

Molecular target: Myosin light chain kinase, smooth muscle (Gallus gallus) (UniProt P11799)
Sequence (P11799 whole entry): as above
Experiment: Inhibition of native form of myosin light chain kinase at from chicken gizzard 100 uM
Method in brief: as §1

Structure (SMILES)	inhibition [%]
CC(C)[C@@H](NC(=O)[C@H](CC(N)=O)NC(=O)[C@@H](N)CO)C(=O)N[C@@H](Cc1ccccc1)C(=O)N[C@@H](C)C(=O)OCc1ccccc1	0
CC(C)[C@H](NC(=O)[C@@H](CC(N)=O)NC(=O)[C@@H](N)CO)C(=O)N[C@@H](Cc1ccccc1)C(=O)N[C@@H](C)C(=O)OCc1ccccc1	0
CC(C)[C@H](NC(=O)[C@@H](CC(N)=O)NC(=O)[C@H](N)CO)C(=O)N[C@@H](Cc1ccccc1)C(=O)N[C@@H](C)C(=O)OCc1ccccc1	14
CC(C)[C@H](NC(=O)[C@H](CC(N)=O)NC(=O)CN)C(=O)N[C@@H](Cc1ccccc1)C(=O)N[C@@H](C)C(=O)OCc1ccccc1 (H-GNVFA-OBn)	37
CC(C)[C@H](NC(=O)[C@H](CC(=O)O)NC(=O)[C@@H](N)CO)C(=O)N[C@@H](Cc1ccccc1)C(=O)N[C@@H](C)C(=O)OCc1ccccc1 (H-SDVFA-OBn)	0
